Assay results: ChEMBL document CHEMBL4680108, “Ancistrolikokine E, a 5,8'-Coupled Naphthylisoquinoline Alkaloid, Eliminates the Tolerance of Cancer Cells to Nutrition Starvation by Inhibition of the Akt/mTOR/Autophagy Signaling Pathway” (2018)
Active and inactive are the calls of the source. The rule behind the calls is not given here.

Tests used:
PANC-1 [1] = assay: Anti-austerity activity against nutrient-deprived human PANC-1 cells assessed as cell death incubated for 24 hrs by WST-8 assay; format: functional
In short: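 Human PANC-1 pancreatic cancer cells tested in parallel in nutrient-deprived medium (NDM) and in nutrient-rich DMEM. PC50 is the concentration that kills 50% of cells in NDM without toxicity in DMEM.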

PANC-1 [2] = assay: Induction of morphological changes in human PANC-1 cells cultured in nutrient-deprived medium assessed as cell death measured after 24 hrs by ethidium bromide/acridine orange staining based phase contrast microscopy; format: functional; details: dose 1.25-5 µM
In short: (§1)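 PANC-1 cells (2 × 10^5/well) attached in DMEM for 24 h, washed twice with PBS, then treated in NDM (1.25, 2.5, 5 μM; control in NDM alone) for 24 h. Stained with ethidium bromide/acridine orange and imaged in phase-contrast and red/green fluorescence modes (20× objective).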

PANC-1 [3] = assay: Induction of necrosis in human PANC-1 cells cultured in nutrient-deprived medium assessed as round cell morphology at 5 uM measured after 24 hrs by ethidium bromide/acridine orange staining based phase contrast microscopy; format: functional; in short: as §1
PANC-1 [4] = assay: Induction of necrosis in human PANC-1 cells cultured in nutrient-deprived medium assessed as membrane blebbing at 5 uM measured after 24 hrs by ethidium bromide/acridine orange staining based phase contrast microscopy; format: functional, cell-based; in short: as §1
PANC-1 [5] = assay: Induction of necrosis in human PANC-1 cells cultured in nutrient-deprived medium assessed as rupture of cell membrane at 5 uM measured after 24 hrs by ethidium bromide/acridine orange staining based phase contrast microscopy; format: functional; in short: as §1
PANC-1 [6] = assay: Induction of necrosis in human PANC-1 cells cultured in nutrient-deprived medium assessed as leakage of cellular contents in to the medium at 5 uM measured after 24 hrs by ethidium bromide/acridine orange staining based phase contrast microscopy; format: functional, cell-based; in short: as §1
PANC-1 [7] = assay: Inhibition of cell migration in human PANC1 cells assessed as wound length at 5 uM cultured in nutrient rich DMEM medium measured after 48 hrs by wound healing assay relative to T0; format: functional; parameters: scale not given: the % may be the effect or the level left
In short: (§2)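 PANC-1 monolayers (5 × 10^5 cells/well), attached 24 h, scratched about 600 μm with a pipet tip, washed with PBS. Exposed in DMEM to 0–10 μM for 48 h in triplicate. Wound length measured at 10 points on phase-contrast images and expressed relative to initial length at T0.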

PANC-1 [8] = assay: Inhibition of cell migration in human PANC1 cells assessed as wound length at 10 uM cultured in nutrient rich DMEM medium measured after 48 hrs by wound healing assay relative to T0; format: functional; parameters: scale not given: the % may be the effect or the level left; in short: as §2
PANC-1 [9] = assay: Inhibition of colony formation in human PANC-1 cells at 2.5 uM cultured in nutrient rich DMEM medium measured after 24 hrs by crystal violet staining based assay relative to control; format: functional
In short: (§3)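 PANC-1 cells (5 × 10^2/well) attached in DMEM for 24 h, then exposed to 0, 2.5, 5 or 10 μM in DMEM for 24 h (triplicate). Washed, grown in fresh compound-free DMEM for 12 days, fixed in 4% formaldehyde and stained with crystal violet for 10 min. Colony area measured as a percentage of well area.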

PANC-1 [10] = assay: Inhibition of colony formation in human PANC-1 cells at 5 uM cultured in nutrient rich DMEM medium measured after 24 hrs by crystal violet staining based assay relative to control; format: functional; in short: as §3
PANC-1 [11] = assay: Inhibition of colony formation in human PANC-1 cells at 10 uM cultured in nutrient rich DMEM medium measured after 24 hrs by crystal violet staining based assay relative to control; format: functional; in short: as §3
PANC-1 [12] = assay: Inhibition of colony formation in human PANC-1 cells cultured in nutrient rich DMEM medium measured after 24 hrs by crystal violet staining based assay; format: functional, cell-based; details: dose 2.5-10 µM; in short: as §3
PANC-1 [13] = assay: Anticancer activity against human PANC-1 cells assessed as inhibition of cell motility at 10 uM measured within 90 mins by digital cell imaging analysis; format: functional, cell-based; details: time min <=90
In short: (§4)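 PANC-1 cells (3 × 10^6) in 35 mm dishes in nutrient-deprived medium (NDM), treated with 10 μM; kept in a stage-top incubator at 37 °C, 5% CO2. Phase-contrast images taken every 10 min for 24 h (145 frames, 20× objective). Untreated cells in NDM served as control.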

PANC-1 [14] = assay: Anticancer activity against human PANC-1 cells assessed as induction of morphological changes at 10 uM measured after 7 hrs by digital cell imaging analysis; format: functional, cell-based; in short: as §4
PANC-1 [15] = assay: Anticancer activity against human PANC-1 cells assessed as cell death at 10 uM measured after 13 hrs by digital cell imaging analysis; format: functional, cell-based; in short: as §4
PANC-1 [16] = assay: Anticancer activity against human PANC-1 cells assessed as cell death at 10 uM measured within 20 hrs by digital cell imaging analysis relative to control; format: functional
In short: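 PANC-1 cells (3 × 10^6) in 35 mm dishes were exposed to 10 μM compound in nutrient-deprived medium in a stage-top incubator at 37 °C, 5% CO2. Phase-contrast images were taken every 10 min for 24 h (145 frames, 20× objective). Untreated cells in NDM served as control.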

PANC-1 [17] = assay: Induction of apoptotic cell death in human PANC-1 cells cultured in nutrient-deprived medium assessed as membrane blebbing at 5 uM measured after 24 hrs by Hoechst 33342 staining based phase-contrast digital microscopy; format: functional
In short: (§5)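 Cells (2 × 10^5) plated in 35 mm dishes, left 24 h to attach, washed twice with PBS, then given 5 μM in NDM for 24 h. Hoechst 33342 added directly to the medium for 5 min. Imaged in phase-contrast and fluorescence modes (20× objective).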

PANC-1 [18] = assay: Induction of apoptotic cell death in human PANC-1 cells cultured in nutrient-deprived medium assessed as leakage of cellular contents in to the medium at 5 uM measured after 24 hrs by Hoechst 33342 staining based phase-contrast digital microscopy; format: functional; in short: as §5
PANC-1 [19] = assay: Induction of apoptotic cell death in human PANC-1 cells cultured in nutrient-deprived medium assessed as intact nuclei at 5 uM measured after 24 hrs by Hoechst 33342 staining based phase-contrast digital microscopy; format: functional; in short: as §5
PANC-1 [20] = assay: Induction of apoptotic cell death in human PANC-1 cells cultured in nutrient-deprived medium assessed as chromatin fragmentation at 5 uM measured after 24 hrs by Hoechst 33342 staining based phase-contrast digital microscopy; format: functional; in short: as §5
PANC-1 [21] = assay: Induction of apoptotic cell death in human PANC-1 cells cultured in nutrient-deprived medium assessed as formation of apoptotic bodies at 5 uM measured after 24 hrs by Hoechst 33342 staining based phase-contrast digital microscopy; format: functional; in short: as §5
PANC-1 [22] = assay: Induction of apoptosis in human PANC-1 cells assessed as inhibition of Bcl-2 after 6 hrs by Western blot analysis; format: functional, cell-based; details: dose 2.5-40 µM
In short: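 PANC-1 cells in NDM or DMEM exposed to compound at different concentrations for 6 h, then immunoblotted for Bcl-2, Bcl-xL and caspase-3.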

## COc1cc(OC)c(-c2ccc(O)c3c(OC)cc(C)cc23)c2c1C(C)=N[C@H](C)C2
PANC-1 [1]
  Activity: Dose-dependent effect
  PC50: 2.5 µM
PANC-1 [2]
  Activity: Dose-dependent effect
PANC-1 [3]
  Activity: Active
PANC-1 [4]
  Activity: Active
PANC-1 [5]
  Activity: Active
PANC-1 [6]
  Activity: Active
PANC-1 [7]
  Activity: 58%
PANC-1 [8]
  Activity: 11%
PANC-1 [9]
  inhibition at 2.5 µM: ≤ 90%
PANC-1 [10]
  inhibition at 5 µM: 100%
PANC-1 [11]
  inhibition at 10 µM: 100%
PANC-1 [12]
  inhibition: Dose-dependent effect
PANC-1 [13]
  inhibition: Active
PANC-1 [14]
  Activity: Active
PANC-1 [15]
  Activity: Active
PANC-1 [16]
  Activity: 100%
PANC-1 [17]
  Activity: Active
PANC-1 [18]
  Activity: Active
PANC-1 [19]
  Activity: Active
PANC-1 [20]
  Activity: inactive
PANC-1 [21]
  Activity: inactive
PANC-1 [22]
  inhibition: Active
